Reference: PubChem BioAssay AID1744 (Vanderbilt High Throughput Screening Facility, 2009)

Biological target: Muscarinic acetylcholine receptor M1 (Rattus norvegicus) (UniProt P08482)
Test: agonist potency across muscarinic M1-M5 subtypes, profiling panel, selectivity assay for M1 allosteric modulator project, cell-based, agonist mode (AID 1744)
Conditions: CHO-K1 rat M1, Fluo-4 calcium flux
In short: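 System: CHO-K1 cells stably carrying rat M1 muscarinic receptor. Buffer or medium: Fluo-4 loading buffer at pH 7.4. Doses: compounds alone, agonist mode. Timing: 1 h dye loading, 37 °C. Detection: Fluo-4 fluorescence calcium flux measurement. Controls: maximal acetylcholine signal.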

| EC50 | SMILES |
| --- | --- |
| 804 nM | CCOC(=O)N1CCC(NCCNC(=O)c2ccccc2Cl)CC1 |
| 152 nM | CCOC(=O)N1CCC(NCCNC(=O)c2ccccc2)CC1 |
| 154 nM | CCOC(=O)N1CCC(NCCNC(=O)c2cccc(F)c2)CC1 |
| 198 nM | CCOC(=O)N1CCC(NCCNC(=O)c2ccccc2C)CC1 |
| 154 nM | CCOC(=O)N1CCC(NCCNC(=O)c2ccc(F)cc2)CC1 |
| 211 nM | CCOC(=O)N1CCC(NCCNC(=O)c2ccc(F)c(F)c2)CC1 |
| 438 nM | CCOC(=O)N1CCC(NCCNC(=O)c2cccc(OC)c2)CC1 |
| 1740 nM | CCOC(=O)N1CCC(NCCNC(=O)c2cccs2)CC1 |
